SMILES strings stand for the structures. Activity calls are given as the source filed them. No cut-off for these calls is given here.

Data set [1] deals with HL-60. As to the kind of experiment: Antiproliferative activity against human HL60 cells. In kind it is functional, cell-based.
In data set [2] the test system is SF-295. Kind of data set: Antiproliferative activity against human SF295 cells. The data set is classed as functional, cell-based.
For data set [3], the system named is MDA-MB-435. As to the kind of experiment: Antiproliferative activity against human MDA-MB-435 cells. In kind it is functional, cell-based.
Data set [4] concerns HCT-8. As to the kind of experiment: Antiproliferative activity against human HCT8 cells. In kind it is functional, cell-based.
Data set [5] deals with Bothrops pauloensis. As to the kind of experiment: Antiophidic activity against Bothropoides pauloensis venom-induced myotoxicity in Swiss mouse assessed as creatine kinase level at 50 ug preincubated with venom for 30 mins before venom injection measured 2 to 48 hrs post dose. In kind it is functional. The method in brief: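 Injected mixture was 50 μg venom with 50 μg alkaloid in 50 μL 1% DMSO–PBS (pH 7.2), preincubated 30 min at 37 °C; vehicle controls. Retro-orbital blood was taken at 2, 4, 8, 24 and 48 h. Plasma creatine kinase was measured by UV kit, in U/L (1 U = 1 μmol NADH/min at 37 °C). Mean ± SEM.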

The target in data set [6] is T1, Basic phospholipase A2 homolog BnSP-7 (Bothropoides pauloensis) (UniProt Q9IAT9).
T1 sequence (whole entry): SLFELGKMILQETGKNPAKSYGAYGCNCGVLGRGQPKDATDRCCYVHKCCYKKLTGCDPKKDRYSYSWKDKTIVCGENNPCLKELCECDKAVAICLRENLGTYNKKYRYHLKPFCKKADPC
Kind of data set: Inhibition of Phospholipase A2 Asp49 in Bothropoides pauloensis at 1:1 venom to drug ratio incubated up to 40 mins using 4N3OBA substrate by multiwell plate reader method. Particulars: Bothrops pauloensis. The method in brief: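 Whole venom (1 mg/mL), alone or preincubated 1:1 (w:w) with compound, was added to Tris-HCl 0.1 M, Ca2+ 0.01 M, pH 8.0, with 4-nitro-3-octanoyloxybenzoic acid substrate. Mixture was kept at 37 °C up to 40 min, reading A425 every 5 min. V0 came from the absorbance increase after 20 min.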

For data set [7], the system named is Bothrops pauloensis. Kind of data set: Antihemorrhagic activity against Bothropoides pauloensis venom-induced hemorrhage in Swiss mouse assessed as decrease in hemorrhagic area at 50 ug preincubated with venom for 30 mins before venom injection measured 2 hrs post dose. The data set is classed as functional. The method in brief: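 Mice received 50 μL of 1% DMSO–PBS (pH 7.2) holding 50 μg B. pauloensis venom plus 50 μg alkaloid, preincubated 30 min at 37 °C. Vehicle-only negative controls. Five animals were killed at 2 h, and the inner dorsal skin was photographed. Hemorrhagic area was measured in mm2. Mean ± SEM, ANOVA with Dunnett's test.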

Data set [8] deals with Bothrops pauloensis. As to the kind of experiment: Antihemorrhagic activity against Bothropoides pauloensis venom-induced hemorrhage in Swiss mouse assessed as reduction in intensity of hemorrhage area at 50 ug preincubated with venom for 30 mins before venom injection measured 2 hrs post dose. The data set is classed as functional. The essentials:
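Venom (50 μg) was premixed with 50 μg alkaloid in 50 μL 1% DMSO–PBS, pH 7.2, and held 30 min at 37 °C before injection. At 2 h, five mice were killed and the inner dorsal skin was imaged. Intensity I = A × (N − H): A is area in mm2, N and H are mean colour intensity of normal and hemorrhagic skin. ANOVA/Dunnett.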

A short description of data set [9]: Fntinecrotizing activity against Bothropoides pauloensis venom-induced hemorrhage in Swiss mouse assessed as reduction in skin necrotic regions at 50 ug preincubated with venom for 30 mins before venom injection measured 2 hrs post dose. Particulars: bothrops pauloensis, in vivo. The data set is classed as ADME, tissue-based, Skin of body.

Turning to `C[C@H]1C[C@H]2O[C@]23[C@@H](C)[C@H]2[C@H](C[C@H]4[C@@H]5CCC6=CC(=O)C=C[C@]6(C)C5=CC[C@]24C)N3C1`, the outcome in data set [1], in data set [2], in data set [3] and in data set [4] was inactive. Besides, the result in [5], in [7] and in data set [8] was Active. Also, the inhibition entry in [6] was “inactive”. Moreover, the result in [9] was Active.

For the compound `C[C@H]1C[C@H]2O[C@]23[C@@H](C)[C@H]2[C@H](C[C@H]4[C@@H]5CCC6=CC(=O)C=C[C@]6(C)[C@H]5CC[C@]24C)N3C1` (relative stereo), the result in [1], in data set [2], in data set [3] and in [4] was inactive. For the same compound, the result in [5], in data set [7] and in [8] was Active. Moreover, the inhibition entry in data set [6] was “inactive”. The result in data set [9] was Active.

Turning to `Cc1ccc(O)cc1CC[C@@H]1[C@@H](O)CC[C@]2(C)[C@@H]3[C@H](C[C@@H]12)N1C[C@@H](C)C[C@H]2O[C@]21[C@H]3C` (relative stereo), the outcome in data set [1], in data set [2], in data set [3] and in data set [4] was inactive. Further, the outcome in [5] was Active. In addition, the inhibition result in data set [6] is “inactive”.

These data come from ChEMBL document CHEMBL2146400, “Antiophidic solanidane steroidal alkaloids from Solanum campaniforme” (J Nat Prod, 2011).
